Compounds with a hit are over-represented: about 1.8% of the library has one in this group of screens.
mABHD4 FP – ABHD4 inhibitors, primary screen, biochemical, fluorescence polarization, mouse; (Lyso)-N-acylphosphatidylethanolamine lipase (Mus musculus), Q8VD66; purified mABHD4, FP-Rh probe fluorescence polarization; inhibition, % at 8.92 µM; 370,000 compounds, 0.54% hits; AID 720543, 2013;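 active = inhibition exceeding the mean over every tested compound plus 3 SD, cut at about 30% in these data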
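system = mouse ABHD4 enzyme, wild type | medium = HEPES pH 7.0, NaCl, Pluronic buffer | also added = FP-Rh probe | incubation = Enzyme–compound pre-incubation 45 min, then probe 60 min, both 25 °C | technique = fluorescence polarization, excitation 525 nm, emission 598 nm, BODIPY TMR filters | controls = S159A mutant high control, sample median low control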
Tn6 DDE FP – inhibitors of Tn6 peptide binding to fibrin DD(E), primary screen, biochemical, fluorescence polarization, human fibrin, Tn6 probe | Fibrinogen beta chain (Homo sapiens), P02675 | Fibrin DD(E) TRITC-Tn6 fluorescence polarization displacement | inhibition, % at 8.3 µM | 370,000 compounds, 0.21% hits | AID 720509, 2013;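 active = inhibition above a per-campaign cutoff: mean of compounds within control limits plus 3 SD, cut at about 15% in these data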
Target sequence (P02675 whole entry, looked up): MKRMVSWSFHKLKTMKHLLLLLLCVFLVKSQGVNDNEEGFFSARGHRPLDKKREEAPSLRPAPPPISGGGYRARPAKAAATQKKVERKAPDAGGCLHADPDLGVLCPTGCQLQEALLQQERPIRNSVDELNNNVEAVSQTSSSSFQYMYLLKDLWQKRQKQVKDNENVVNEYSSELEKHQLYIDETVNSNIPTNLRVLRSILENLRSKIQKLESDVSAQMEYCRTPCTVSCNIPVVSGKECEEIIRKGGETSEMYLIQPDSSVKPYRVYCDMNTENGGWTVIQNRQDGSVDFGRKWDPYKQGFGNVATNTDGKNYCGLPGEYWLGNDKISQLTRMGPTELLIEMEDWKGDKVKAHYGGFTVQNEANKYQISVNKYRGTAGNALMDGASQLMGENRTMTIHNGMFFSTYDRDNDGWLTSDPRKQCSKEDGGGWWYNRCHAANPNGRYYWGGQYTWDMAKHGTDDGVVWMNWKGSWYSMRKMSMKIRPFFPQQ
HTRA1 inh – HTRA1 serine protease inhibitors, primary screen, biochemical, fluorescence polarization, HTS; Q92743; recombinant HTRA1, FP-rhodamine activity-based probe; inhibition, % at 5.96 µM; 340,000 compounds, 0.5% hits; AID 504803, 2011; in the data active = inhibition above about 36%
TCR-CD3 inh – inhibitors of human TCR-CD3 interaction, primary screen, biochemical, fluorescence, TAMRA-labeled TCR probe; T-cell receptor (TCR); inhibition, % at 9.4 µM; 360,000 compounds, 0.37% hits; AID 651800, 2012; in the data active = inhibition above about 19%;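 also: recombinant mutant TCR 2C K166C tagged with TAMRA read by polarization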
DDE Tn7 FP inh – inhibitors of Tn7 peptide binding to fibrin DD(E), primary screen, biochemical, fluorescence polarization, human fibrin, Tn7 probe; FP displacement of FITC-Tn7 peptide from fibrin DD(E); 0% = median of compound wells per plate; 370,000 compounds, 0.13% hits; inhibition, % at 8.3 µM; Fibrinogen beta chain (Homo sapiens), P02675; AID 720508, 2013;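 active = inhibition above the mean of compounds falling within the control limits plus 3 SD of them, cut at about 14% in these data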
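Assay system: Fibrin-DD(E) protein isolated from polymerized human fibrin clots; read-out basis: percent inhibition; medium: Tris/NaCl/CaCl2 buffer, pH 7.8; signal: FP measurement; incubation: 10 min plus 3 h, room temperature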
SIAE primary – human SIAE inhibitors, primary screen, biochemical, fluorescence polarization, FP-Rh probe, 1536-well HTS. Sialate O-acetylesterase (Homo sapiens), Q9HAT2. SIAE FP-Rh probe binding. inhibition, % at 9.66 µM. 370,000 compounds, 0.69% hits. AID 1053197, 2014;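 active = inhibition above a cutoff: mean of compounds within the control limits plus 3 SD of those, cut at about 17% in these data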
DDE Tn7 confirm – inhibitors of Tn7 peptide binding to fibrin DD(E), confirmation, biochemical, fluorescence polarization, human fibrin, Tn7 probe. shares compounds with DDE Tn7 FP inh. 460 compounds, 5% hits. inhibition, % at 8.3 µM. FP displacement of TRITC-Tn7 peptide from DD(E); 0% set at plate's compound-well median;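 active = inhibition above the campaign cutoff, the mean of compounds within control limits plus 3 SD, cut at about 14% in these data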;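 also: displacers lower polarization since freed probe rises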
Tn7 DDE ctr – counter-screen for inhibitors of Tn7 peptide binding to fibrin DD(E). TRITC-Tn7 probe displacement, fluorescence polarization. 460 compounds, 3% hits. inhibition, % at 8.3 µM. shares compounds with DDE Tn7 FP inh. AID 720633;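 active = inhibition above the cutoff, the mean of compounds lying between the control bounds plus 3 SD of those compounds, cut at about 17% in these data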
Of the large screens only hits and unclear results are named; the others gave an inactive call (follow-up assays come after a bar, where shown).

O=C(COc1ccc(Oc2ccccc2)cc1)NCc1cn2ccccc2n1	DDE Tn7 FP inh 16 | DDE Tn7 confirm inactive | Tn7 DDE ctr inactive
C#CCn1cc(/C=N/NC(=O)COc2cccc3cccnc23)c2ccccc21	DDE Tn7 FP inh 14 | DDE Tn7 confirm inactive | Tn7 DDE ctr inactive
COc1ccc(CC(=O)NCc2n[nH]c(=S)n2-c2ccccc2OC)cc1	DDE Tn7 FP inh 15 | DDE Tn7 confirm inactive | Tn7 DDE ctr inactive
COc1cccc(NC(=O)CN(C)C(=O)Cn2c(=O)oc3ccccc32)c1	none
COc1ccc(NC(=O)C(c2cc3c(cc2[N+](=O)[O-])OCO3)N(C)c2ccccc2)cc1 (stereo not drawn)	DDE Tn7 FP inh 15 | DDE Tn7 confirm inactive | Tn7 DDE ctr inactive
Brc1c(CSc2nnc(-c3ccco3)o2)nc2ccccn12	none
C/C(=N\NC(=O)Cn1cnc2ccccc21)c1cccs1	DDE Tn7 FP inh 17 | DDE Tn7 confirm inactive | Tn7 DDE ctr inactive
COc1cccc(-c2nc(CS(=O)(=O)CC(=O)Nc3ccccc3Cl)c(C)o2)c1	none
CC(=NNC(=O)CSc1nnc(-c2ccccc2)n1-c1ccccc1)c1cccc([N+](=O)[O-])c1	none (no result: HTRA1 inh, TCR-CD3 inh)
COC(=O)[C@@]12C[C@@H](CC(=O)NCCCCc3ccccc3)C(=O)N(Cc3ccc4c(c3)OCO4)C1=CCC(C)(C)C2	none (no result: HTRA1 inh)
COC(=O)c1ccc(Cn2c(C)c(C(=O)NCc3ccc(C#N)cc3)sc2=O)o1	DDE Tn7 FP inh 14 (no result: HTRA1 inh) | DDE Tn7 confirm inactive | Tn7 DDE ctr inactive
C=CCC(=O)NC1CCCc2c1cnn2-c1cc(F)cc(F)c1 (stereo not drawn)	DDE Tn7 FP inh 15 | DDE Tn7 confirm inactive | Tn7 DDE ctr inactive
O=C(COC(=O)c1ccc(Cl)cc1)NCC1CCCCC1	DDE Tn7 FP inh 15 | DDE Tn7 confirm inactive | Tn7 DDE ctr inactive
COc1ccc(CN2CN3Cc4ccccc4C3CS2(=O)=O)cc1 (stereo not drawn)	none (no result: HTRA1 inh, TCR-CD3 inh)
O=C(/C=C/c1ccc(Cl)cc1Cl)c1ccc[nH]1	none
CCOc1ccc(-n2c(SCC(=O)Nc3ccc4c(c3)c3ccccc3n4CC)nnc2-c2cccnc2)cc1	none (no result: HTRA1 inh, TCR-CD3 inh)
COc1ccc(CC(NC(C)=O)C(=O)NC2CCN(c3c(Cc4ccccc4)c(C)nc4ncnn34)CC2)c(OC)c1 (stereo not drawn)	DDE Tn7 FP inh 14 | DDE Tn7 confirm inactive | Tn7 DDE ctr inactive
C=CCOc1ccc(/C=C/C(=O)N2CCCN(S(=O)(=O)c3c(C)noc3C)CC2)cc1	DDE Tn7 FP inh 15 | DDE Tn7 confirm inactive | Tn7 DDE ctr inactive
O=C(NCc1ccc(F)cc1)c1cc(C2CCCN(C(=O)CCCc3ccccc3)C2)on1 (stereo not drawn)	none (no result: HTRA1 inh)
Cc1ccc(OCC(=O)NNC(=S)NC(=O)c2ccc(Br)o2)c(C)c1	none
Cc1cccc(NC(=O)Nc2nc3ncccn3c2-c2ccccc2)c1	none (no result: HTRA1 inh, TCR-CD3 inh)
CN(CC(=O)Nc1cccc(F)c1)C(=O)c1ccc2c(c1)CC(c1ccccc1)OC2=O (stereo not drawn)	none
CCNC(=O)NC(=O)C(C)Sc1ccc2c(c1)OCCO2 (stereo not drawn)	none
CCN(CC(=O)Nc1cccc(C(C)=O)c1)S(=O)(=O)c1ccccc1	none
O=C(Cc1ccccc1)NNC1=NS(=O)(=O)c2ccccc21	DDE Tn7 FP inh 14 | DDE Tn7 confirm inactive | Tn7 DDE ctr inactive
CN(C(=O)CSc1ncnc2sc3c(c12)CCC3)C1CCS(=O)(=O)C1 (stereo not drawn)	none
CN1CCN(C(=O)OCCOCCOC(=O)N2CCN(C)CC2)CC1	DDE Tn7 FP inh 14 | DDE Tn7 confirm inactive | Tn7 DDE ctr inactive
COc1ccc(OC)c(/C=C/C(=O)OCC(=O)Nc2nnc(-c3ccccc3)o2)c1	DDE Tn7 FP inh 14 | DDE Tn7 confirm inactive | Tn7 DDE ctr inactive
NS(=O)(=O)c1ccc(N/C=C\C(=O)c2ccc(F)cc2)cc1	none
CCCCC[C@H](O)/C=C/[C@@H]1[C@H]2C/C(=C/CCCC(=O)O)O[C@H]2C[C@H]1O	none (no result: HTRA1 inh, TCR-CD3 inh)
CCOC(=O)c1ccc(CC(=O)c2oc3cc(O)ccc3c2C)o1	none
Cc1ccc(NC(=O)Cn2c(O)c(N=NC(N)=O)c3ccccc32)cc1	DDE Tn7 FP inh 14 | DDE Tn7 confirm inactive | Tn7 DDE ctr inactive
COc1ccccc1N(CC(=O)NCCSCc1ccccc1)S(C)(=O)=O	DDE Tn7 FP inh 14 | DDE Tn7 confirm inactive | Tn7 DDE ctr inactive
O=C(N[C@@H](Cc1cccnc1)C(=O)N1CCC[C@H]1C(=O)NCCc1ccccc1Cl)c1ccco1	none (no result: HTRA1 inh)
CCOC(=O)C1(Cc2cccc(F)c2)CCN(Cc2ccon2)CC1	DDE Tn7 FP inh 14 (no result: HTRA1 inh) | DDE Tn7 confirm inactive | Tn7 DDE ctr inactive
COc1ccc2c(CC(=O)O)cc(=O)oc2c1	DDE Tn7 FP inh 15 | DDE Tn7 confirm inactive | Tn7 DDE ctr inactive
O=C(c1cc(-c2ccc(O)cc2)on1)N1CCc2ccccc2C1	DDE Tn7 FP inh 18 | DDE Tn7 confirm inactive | Tn7 DDE ctr inactive
CCN(Cc1ccccc1)C(=O)CCS(=O)(=O)c1ccc2c(c1)CCN2C(C)=O	none
CC(=O)Nc1ccc(NC(=O)CCCCCN2C(=O)c3ccccc3C2=O)cc1	DDE Tn7 FP inh 14 | DDE Tn7 confirm inactive | Tn7 DDE ctr inactive
Oc1ccccc1C1Nc2cccc3cccc(c23)N1	none
COc1ccccc1NC(=O)CSc1nnc(COc2ccccc2OC)n1C	DDE Tn7 FP inh 14 | DDE Tn7 confirm inactive | Tn7 DDE ctr inactive
COC(=O)c1ccc(Cn2c(C)c(C(=O)NCc3ccc(Cl)c(Cl)c3)sc2=O)o1	none (no result: HTRA1 inh)
CC(=O)N(C)c1ccc(N=Cc2cc3c(cc2[N+](=O)[O-])OCO3)cc1	none
COC(=O)c1ccc(COc2ccc(/C=N/Nc3nc(C)cc(=O)[nH]3)cc2)cc1	none
CC(=O)Nc1ccc(NC(=O)[C@@H](NC(=O)c2ccccc2F)C(C)C)cc1	DDE Tn7 FP inh 15 | DDE Tn7 confirm inactive | Tn7 DDE ctr inactive
C=CCn1c(=O)[nH]c2nc3cc(N=CN(C)C)c(C)cc3nc2c1=O	DDE Tn7 FP inh 23 | DDE Tn7 confirm inactive | Tn7 DDE ctr inactive
O=[N+]([O-])c1cccc(S(=O)(=O)N2CN(c3ccc(Br)cc3)c3nc4ccccc4nc32)c1	DDE Tn7 FP inh 17 | DDE Tn7 confirm inactive | Tn7 DDE ctr inactive
C[C@@H]1COC(=O)[C@H](Cc2ccc(F)cc2)C/C=C\C[C@@H](CC(=O)NCCO)C(=O)N1	DDE Tn7 FP inh 15 | DDE Tn7 confirm inactive | Tn7 DDE ctr inactive
